NR2E3 ag-1: agonists of human nuclear receptor NR2E3; 0.12% of 320,000 active; Q9Y5X4; GST-NR2E3/biotin-RetCOR TR-FRET, 1536-well; inhibition of corepressor binding, % at 4.78 µM; AID 2300;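 active = percent inhibition above the cutoff of mean plus 3 SD of all tested compounds, set per screening campaign, cut at about 20% in these data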;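 note: 0% = DMSO wells and 100% = biotin wells as full block of FRET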
Target sequence (Q9Y5X4 whole entry, looked up): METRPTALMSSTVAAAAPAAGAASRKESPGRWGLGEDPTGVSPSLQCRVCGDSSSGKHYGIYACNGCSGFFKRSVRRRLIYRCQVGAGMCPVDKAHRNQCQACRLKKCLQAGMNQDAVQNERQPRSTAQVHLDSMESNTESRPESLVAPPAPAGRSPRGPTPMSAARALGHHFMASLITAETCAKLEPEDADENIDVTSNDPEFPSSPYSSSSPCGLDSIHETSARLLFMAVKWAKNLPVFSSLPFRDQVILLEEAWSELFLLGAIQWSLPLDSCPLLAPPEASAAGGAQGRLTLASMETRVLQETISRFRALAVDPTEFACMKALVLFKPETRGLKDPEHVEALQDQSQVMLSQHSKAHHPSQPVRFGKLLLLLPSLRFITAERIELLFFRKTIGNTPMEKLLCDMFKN
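Format: 1536-well format; test system: GST-NR2E3 and biotin-RetCOR proteins; read-out basis: percent inhibition of TR-FRET ratio; timing: 5 h incubation at 4 °C; detection: time-resolved FRET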
NR2E3 ag-2: activates human NR2E3 receptor; CHO-S Gal4-NCOR/VP16-NR2E3 two-hybrid, luciferase; inhibition of corepressor binding, % at 3.98 µM; 0.35% of 360,000 active; AID 602229;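 active = inhibition above the mean of all tested compounds plus 3 SD, cut at about 70% in these data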;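 note: 0% = DMSO with NR2E3 transfected cells and 100% = cells lacking NR2E3 construct; higher means lower luciferase signal from less NR2E3 corepressor binding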
PP5 inh: inhibitors of human protein phosphatase 5 (PP5). P53041. purified PP5c, OMFP substrate fluorescence. inhibition, % at 6.7 µM. 0.18% of 320,000 active. AID 1987;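 active = inhibition above the campaign's mean inhibition across all tested compounds plus 3 SD, cut at about 9.5% in these data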;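 note: 0% = DMSO only and 100% = 100 µM cantharidin control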
PP1 counter: counter-screen for PP5 inhibitors: inhibitors of human PP1-alpha; P62136; purified PP1alpha, OMFP fluorescence; inhibition, % at 6.7 µM; 0.9% of 320,000 active;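 active = inhibition above the mean inhibition of all tested compounds plus 3 SD, computed separately for each screening campaign, cut at about 15% in these data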
Numbers without * were called inactive; x = not tested or not shown. Compounds with a hit are over-represented: about 1.3% of the library has one in this group of screens.

SMILES | NR2E3 ag-1 | NR2E3 ag-2 | PP5 inh | PP1 counter
CCn1c([N+](=O)[O-])nc2c1c(=O)[nH]c(=O)n2C | x | -4 | x | x
N=C1/C(=C/c2coc3ccccc3c2=O)C(=O)N=C2SC(c3ccco3)=NN12 | -2 | -28 | -1 | 3
O=[N+]([O-])c1cc2ccccc2c(O)c1O | x | -11 | x | x
O=c1[nH]c(CSc2nc3ccccc3o2)nc2c1cnn2-c1ccccc1 | -3 | 2 | 1 | 16*
O=C1CSC(c2ccc(F)c(F)c2)N1c1ccccc1F (centres undefined) | 3 | 1 | 1 | -2
NC(=O)[C@H]1CC2(CC(c3cccc(NC(=O)CC(c4ccccc4)c4ccccc4)c3)=NO2)CN1C(=O)C(c1ccccc1)c1ccccc1 (some centres undefined) | -1 | 13 | 3 | 17*
COc1ccc2nc(-n3c(O)c(C4=c5ccccc5=NC4=O)[nH]c3=S)sc2c1 | 3 | 9 | 3 | 15*
C/C(=N/Nc1ccnc2cc(Cl)ccc12)c1ccc(O)cc1 | 2 | -12 | 3 | 8
NNC(=O)c1ccc(CSc2n[nH]c(=O)[nH]c2=O)cc1 | -6 | -4 | -1 | 16*
Cc1ccc(Cl)cc1N1CCN(C(=O)CSc2ccsc2[N+](=O)[O-])CC1 | -2 | -24 | 5 | 17*
Cc1cccc(/C=C/C(=O)c2cc(Br)ccc(=O)c2O)c1 | -1 | 4 | 1 | 18*
CCOC(=O)Cc1cc(=O)n2[nH]c(-c3ccc(Cl)cc3)cc2n1 | -1 | -57 | 3 | 16*
CC(C)C(N)c1csc(NC(=O)Nc2ccc(OC(F)(F)F)cc2)n1 (centres undefined) | x | 18 | x | x
CCN1CCN(c2ccc(NC(=O)c3ccc4c(c3)[nH]c(=O)n4Cc3ccc(OC)cc3)cc2)CC1 | 1 | 2 | 0 | 0
O=C(CCCn1nnnc1CN1CCOCC1)N1CCN(c2ccccc2F)CC1 | -5 | -7 | 0 | 15*
Cc1ccc(SCc2nc3ccccc3n2CC(=O)Nc2c(C)cccc2C)cc1 | 6 | -16 | 1 | 16*
Nc1[nH]n2c(=O)cc(-c3ccccc3)nc2c1N=Nc1ccc(S(N)(=O)=O)cc1 | 0 | 12 | 3 | 16*
O=C(NCc1ccccc1)c1cccc2c(-c3ccc(F)c(F)c3)coc12 | x | -66 | x | x
Cc1cccc(C(C)C)c1NC(=O)c1ccc(COc2ccc3c(C)cc(=O)oc3c2)cc1 | 3 | 4 | 4 | 17*
COC(=O)c1c(NC(=O)COC(=O)[C@@H](NS(=O)(=O)c2cccc(Cl)c2)C(C)C)sc2c1CCC2 | 0 | -10 | 1 | 15*
CCN(C(=O)c1cc2c(=O)[nH]c3ccc(C)cc3c2s1)c1cccc(C)c1 | -1 | -2 | 0 | -1
Cc1ccc(-n2c(C)cc(/C=C3\SC(=O)NC3=O)c2C)cc1 | -4 | -109 | 1 | 2
O=C(O)C1C2C=CC(O2)C1C(=O)NCc1ccc2c(c1)OCO2 (centres undefined) | -2 | -18 | 2 | 1
CCOC(=O)N1CCN(C(=O)c2ccc(NS(=O)(=O)c3ccc(C)cc3)cc2)CC1 | 3 | 8 | -4 | -4
O=C(/C=C/c1ccc(OCCCF)cc1)NCc1cccc(Cl)c1 | -1 | 5 | 2 | 3
SMILES | NR2E3 ag-1 | NR2E3 ag-2 | PP5 inh | PP1 counter
CCN(CC)c1ccc(NC(=O)COC(=O)/C=C/c2nc3ccccc3s2)cc1 | -1 | 1 | 1 | 15*
O=C(c1cc(COc2ccc3ncccc3c2)on1)N1CCCC(O)C1 (centres undefined) | 2 | 5 | 0 | 0
COc1ccc(C(=O)c2sc3nc(-c4ccc(OC)cc4)ccc3c2N)cc1 | 2 | -105 | 1 | 1
COc1ccc(Cc2nnc(Nc3ccc(Cl)cc3)[nH]c2=O)cc1 | -2 | -19 | 1 | 18*
CCOC(=O)c1ccc(S(=O)(=O)N2CCN(C(=O)C3CSC4(C)CCC(=O)N34)CC2)cc1 (centres undefined) | 3 | 8 | 1 | -1
CCCCC1=CC2=C(c3ccco3)C(=O)C(C)(OC(=O)c3ccc(OC)cc3)C(=O)C2=CN1CCCCO (centres undefined) | 9 | -14 | 1 | -1
O=C(NCc1ccc(F)cc1)c1cc(C2CCCCN2C(=O)CCc2ccccc2)on1 (centres undefined) | x | -11 | x | x
CSc1ccc(-c2nc(CSCC(=O)N3CCOCC3)c(C)o2)cc1 | -2 | -32 | -1 | -1
CN1c2ccccc2C(O)=C(C(=S)Nc2ccccc2)S1(=O)=O | 2 | 16 | 2 | 0
O=C(Nc1cccc(Cl)c1)Nc1nccs1 | -2 | -52 | 5 | 1
O=C(NC1CCCc2ccccc21)c1cccc(S(=O)(=O)N2CCN(c3ccccc3)CC2)c1 (centres undefined) | 4 | -5 | 5 | 15*
Cc1cc(N2CCCC2=O)cc(C)c1S(=O)(=O)NCCOc1ccc(C(C)(C)C)cc1 | 3 | 95* | 5 | 1
Cc1cc(O)c(C=O)c2c1C(=O)Oc1c(CO)c(O)c3c(c1O2)C(O)OC3=O (centres undefined) | 6 | -13 | 2 | 36*
Cc1cc(C(=O)O)cc(S(=O)(=O)Nc2ccccc2C(=O)NC2CC2)c1C | x | 7 | x | x
Cc1ccccc1C1C(C#N)=C2N=C(N)c3c(sc4c3CCCCC4)N2C2=C1C(=O)CC(C)(C)C2 (centres undefined) | 4 | -8 | 3 | 15*
Cc1cc(C)n(-c2nc(Nc3ccccc3)nc(-n3nc(C)cc3C)n2)n1 | 5 | -1 | 2 | -2
COc1ccc(-c2sc3ccc(OC)cc3c2C#Cc2cncn2C)cc1 | x | -9 | x | x
Cc1ccc(-c2ccc(OC(=O)c3ccc(=O)[nH]c3)c(C)c2)cc1 | -1 | -14 | -1 | 2
Cc1ccc(C(=O)N/C(=C\c2ccc([N+](=O)[O-])cc2)C(=O)NCCc2ccccc2)cc1 | 8 | 5 | -1 | 17*
C/C(=N\NC(=O)COc1ccc(C(C)(C)C)cc1)c1ccc(-n2ccnc2)cc1 | -2 | -16 | 4 | 15*
O=C(N/N=C/c1ccc2cccc(OCc3ccccc3)c2n1)c1ccc(Br)cc1 | 3 | -25 | 1 | 17*
Cc1nn(-c2ccccc2)c(C)c1/C=N/NC(=O)CSc1nnc(SCc2cccc3ccccc23)s1 | -2 | -4 | 2 | 16*
N#C/C(=C\c1ccc(-c2ccccc2[N+](=O)[O-])o1)C(=O)Nc1nc(-c2cccs2)cs1 | 3 | -6 | 2 | 16*
O=C(O)c1cccc(CSc2nc(-c3ccc(Cl)cc3)cc(C(F)(F)F)n2)c1 | 7 | -14 | 6 | 17*
CCCNC(=O)Cn1c(=O)/c(=C/c2ccc(-c3ccc([N+](=O)[O-])cc3)o2)s/c1=C\C(=O)C(C)(C)C | x | -19 | x | x
CCOc1cc(CNCC2CCCO2)cc(Br)c1OCC(N)=O (centres undefined) | 4 | 5 | 2 | 17*
